# High-throughput results (PubChem BioAssay)
# MrgX1 PAM: positive allosteric modulators of MrgX1, primary screen, HEK293 cells, Fluo-4 calcium flux; Mas-related G-protein coupled receptor member X1 (Homo sapiens), Q96LB2; FDSS; hits give high values; B-score at 10 µM; 0.63% of 310,000 active; AID 588675, 2011;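 active = plate-corrected calcium response at least 3 library SD above typical, normal starting fluorescence, not activating the receptor alone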;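 note: compound read alongside a low EC10 to EC30 dose of BAM8-22 agonist; peak minus trough fluorescence over baseline measured at the second addition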
# Target sequence (Q96LB2 whole entry, looked up): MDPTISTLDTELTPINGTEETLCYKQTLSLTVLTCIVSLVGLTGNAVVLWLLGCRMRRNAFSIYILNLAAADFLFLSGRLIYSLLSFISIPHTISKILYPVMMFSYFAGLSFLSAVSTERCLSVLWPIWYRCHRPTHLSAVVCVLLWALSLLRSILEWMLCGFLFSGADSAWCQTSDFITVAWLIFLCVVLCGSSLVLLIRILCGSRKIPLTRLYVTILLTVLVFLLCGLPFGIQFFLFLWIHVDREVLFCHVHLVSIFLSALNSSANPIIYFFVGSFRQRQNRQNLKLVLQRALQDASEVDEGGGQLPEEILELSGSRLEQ
# MrgX1 ag: agonists of human MrgX1 receptor, primary screen, HEK293 cells, Fluo-4 calcium flux; Fluo-4 calcium fluorescence, agonist mode; hits give high values; B-score at 10 µM; AID 588627, 2011; 0.44% of 310,000 active; Mas-related G-protein coupled receptor member X1 (Homo sapiens), Q96LB2;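 active = calcium response B-score plate-corrected fluorescence ratio at least 3 library SD, with starting fluorescence B-score inside 5 SD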
#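 Material: MrgX1-expressing HEK293 cells / Dosing: compound as first of three additions / Incubation: overnight seeding, then 1 h dark dye loading / Signal: Fluo-4 NW calcium fluorescence / Evaluation: B-scored fluorescence response ratio / Benchmarks: positive and negative control wells on each plate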
# RGS4 pot: RGS4 potentiators or activators, primary screen, cell-based, HEK293 M3R inducible RGS4, calcium flux. carbachol calcium flux Fluo4; hits give low values. B-score at 10 µM. 0.92% of 310,000 active. AID 463111, 2010;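 active = B-score of the integrated calcium signal more than 4 SD below the library mean, with starting fluorescence not abnormally high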;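 note: negative B-score means reduced calcium response which marks RGS4 activation or potentiation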
#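 System – HEK293 FlpIn-TREx cells, stable M3R, doxycycline-inducible RGS4 · Reagent – ECmax carbachol challenge · Times – compound preincubation 20 min at room temperature before agonist · Technique – Fluo4 fluorescence kinetic imaging of calcium · Measure – B score of integrated Fluo4 ratio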
# RGS4 inh: RGS4 inhibitors, primary screen, cell-based, HEK293 M3R inducible RGS4, calcium flux | AID 463165, 2010 | Fluo-4 calcium flux; hits give high values; triggered by carbachol at its EC20 | Regulator of G-protein signaling 4 (Homo sapiens), P49798 | B-score at 10 µM | 0.45% of 310,000 active;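 active = B-score, a plate-corrected calcium signal, over three deviations above library mean, with baseline fluorescence within five deviations of library mean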;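 note: RGS4 expression induced by doxycycline in cells with stable M3 receptor; B-score is computed from the integrated fluorescence ratio over baseline after carbachol; higher B-score means a larger calcium signal and so more RGS4 inhibition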
# Hep lipid drop: inhibitors of hepatocyte lipid droplet formation, primary screen, imaging, high-throughput imaging, BODIPY stain. AID 1656, 2009. AML12 mouse hepatocytes, oleate lipid droplets. inhibition, % at 6.5 µM. 0.4% of 240,000 active;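 active = lipid droplet intensity inhibited by at least 50%, with more than 500 cells counted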
#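 material = mouse AML12 hepatocyte cell line, fixed after treatment | also added = 100 µM oleic acid challenge | doses = compound at 6.5 µM only | schedule = overnight exposure | technique = Image-based BODIPY and DAPI two-channel analysis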
# MrgX1 antag: antagonists of human MrgX1 receptor, primary screen, HEK293 cells, Fluo-4 calcium flux; Mas-related G-protein coupled receptor member X1 (Homo sapiens), Q96LB2; BAM8-22 antagonism; hits give low values; B-score at 10 µM; 1.3% of 310,000 active; AID 588676, 2011;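 active = calcium-response B-score plate-corrected more than 3 library SD below zero, starting fluorescence within 5 deviations, no agonist response on first addition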;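 note: peak minus trough fluorescence over baseline after final BAM8-22 challenge near maximal dose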
# * marks the source's active call; other numbers are inactive results; i = inactive; x = no result shown. Rows were chosen to be rich in hits. Some 3.8% of all compounds tested hit in one or more screens of this group.
SMILES,MrgX1 PAM,MrgX1 ag,RGS4 pot,RGS4 inh,Hep lipid drop,MrgX1 antag
COc1ccc2oc(=O)c(C(=O)C[n+]3cccc(C)c3)cc2c1,i,i,-10*,i,-22,i
O=C(Nc1cccnc1)Nc1cccc([N+](=O)[O-])c1,i,i,i,i,-5,-5.2*
O=C(CCc1ccccc1)NNC(=O)c1ccc(Cl)cc1,i,i,i,i,4,i
COc1ccc(C(=O)/C=C/c2ccc(N3CCCCC3)c([N+](=O)[O-])c2)c(OC)c1,14*,i,i,i,-14,i
O=C(c1ccc(Oc2cc(Cl)cc(Cl)c2)o1)N1CCCCC1,i,i,i,i,0,i
CCC(C)n1c(=S)[nH]c2c(sc3ccc([N+](=O)[O-])cc32)c1=O (configuration not stated),9.2*,i,i,i,-18,i
Cn1c(=O)n(CC(=O)OCc2ccccc2)c(=O)c2c1nc1n2CCCN1C1CCCCC1,i,i,i,i,x,i
O=C(NC(NC(=S)Nc1ccc(Cl)cc1Cl)C(Cl)(Cl)Cl)c1cccc([N+](=O)[O-])c1 (configuration not stated),i,i,-7.2*,i,x,i
Cc1ccc(OCc2cc(C(=O)NC3CCc4ccccc43)no2)cn1 (configuration not stated),i,i,i,i,-6,-4.7*
O=C(N/N=C/c1ccccn1)c1cccc(S(=O)(=O)Nc2ccccc2Cl)c1,16*,i,i,i,0,i
O=C(O)c1ccc(N2C(=O)/C(=C/c3ccc(-c4ccc([N+](=O)[O-])cc4)o3)C=C2c2ccccc2)cc1,i,i,-7*,i,7,i
COc1ccc2oc(=O)c(/C(N)=N/NC(=O)c3ccncc3)cc2c1,i,i,i,i,-4,i
Cc1cc(NC(=O)c2c(Cl)c(C)nn2C)no1,i,i,i,i,5,i
Cc1cccc(NC(=O)CSc2nc(=O)n(CCCN3CCOCC3)c3c2CCCC3)c1,i,i,i,i,x,i
CN(Cc1ccccc1)C(=O)COC(=O)c1cc(NS(=O)(=O)c2cccs2)ccc1O,i,i,i,i,-14,i
Cc1cc(/C=C2/NC(=O)NC2=O)c(C)n1-c1ccncc1,6.7*,i,i,i,10,i
Cc1cc(-n2c(C)cc(C(=O)CSc3nc4ccccc4c(=O)n3Cc3ccco3)c2C)no1,i,i,i,i,-3,-6.3*
COc1ccc(-c2ccc(/C=C3/C(=N)N4C(C)=CSC4=NC3=O)o2)c([N+](=O)[O-])c1,i,29*,i,i,-1,i
O=C(OCn1nnc2ccccc2c1=O)c1ccc(O)cc1,12*,i,i,i,11,i
CN(C)S(=O)(=O)c1cccc(NC(=O)CSc2cccc3cccnc23)c1,i,i,-7.3*,i,-23,i
CC(=O)c1ccc(OCCCC(=O)OCC(=O)Nc2ccc3[nH]c(=O)[nH]c3c2)cc1,i,i,i,i,x,i
Cc1ccc(S(=O)(=O)NCc2ccc(C(=O)N3CCN(c4ccc([N+](=O)[O-])cc4)CC3)cc2)cc1,i,i,i,i,-1,i
CC(=O)c1c(C)[nH]c(C(=O)CN2C(=O)NC(CCc3ccccc3)C2=O)c1C (configuration not stated),i,i,i,i,-47,i
CNC(=O)COc1ccc(Nc2nnc(-c3ccc(C)c(S(N)(=O)=O)c3)c3ccccc23)cc1,i,i,i,i,10,i
O=C(CSC(=S)N1CCOCC1)Nc1nc(=O)c2ccccc2s1,i,i,i,i,-20,i
O=C(NC1CCCC1)C1CCN(c2cnccn2)CC1,i,i,i,i,2,i
COc1ccc(Cl)cc1NC(=O)CSc1nc2ccsc2c(=O)n1CC1CCC(C(=O)O)CC1 (configuration not stated),i,i,i,i,-2,i
